Tests used:
Format in all cases: functional
UACC-62 = assay: Cytotoxicity against human UACC62 cells assessed as cell growth at 10 uM; details: for growth at 10 µM: Homo sapiens, UACC-62, read-out: Activity
In short: (§1)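 Single-dose screen at 10 μM across the 60-cell-line panel. Cells grown in RPMI 1640 with 5% FBS and 2 mM L-glutamine, seeded at 5,000–40,000 cells/well according to doubling time, and treated 24 h later. Exposure lasted 48 h at 37 °C, 5% CO₂. Adherent cells were fixed with cold TCA, suspension cells were fixed settled, and both were stained with SRB and read at 515 nm. Growth % was recorded, with inhibition % = 100 − growth %.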

NCI-H322M = assay: Cytotoxicity against human NCI-H322M cells assessed as cell growth at 10 uM; details: Homo sapiens, NCI-H322M; read-out: Activity; in short: as §1
MDA-MB-435 = assay: Cytotoxicity against human MDA-MB-435 cells assessed as cell growth at 10 uM; details: read-out: Activity; in short: as §1
KM12 = assay: Cytotoxicity against human KM12 cells assessed as cell growth at 10 uM; details: Homo sapiens, KM12; read-out: Activity; in short: as §1
RXF 393 = assay: Cytotoxicity against human RXF393 cells assessed as cell growth at 10 uM; details: for growth at 10 µM: Homo sapiens, RXF 393, read-out: Activity; in short: as §1
HOP-92 = assay: Cytotoxicity against human HOP92 cells assessed as cell growth at 10 uM; details: Homo sapiens, HOP-92; read-out: Activity
In short: (§2)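 Single-concentration screen at 10 μM across the 60-cell-line panel (nine tissue types); growth percentage recorded per cell line, with inhibition taken as 100 minus growth percentage.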

SK-MEL-5 = assay: Cytotoxicity against human SK-MEL-5 cells assessed as cell growth at 10 uM; details: for growth at 10 µM: Homo sapiens, SK-MEL-5, read-out: Activity; in short: as §1
IGROV-1 = assay: Cytotoxicity against human IGROV1 cells assessed as cell growth at 10 uM; details: for growth at 10 µM: Homo sapiens, IGROV-1, read-out: Activity; in short: as §1
HL-60(TB) = assay: Cytotoxicity against human HL-60(TB) cells assessed as cell growth at 10 uM; details: Homo sapiens, HL-60; read-out: Activity
In short: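 Single-concentration 10 µM screen of HL-60(TB) within the 60-line panel, grown in RPMI 1640 with 5% FBS. The drug from DMSO stock is incubated 48 h at 37 °C, settled cells are TCA-fixed and SRB-stained, and absorbance is read at 515 nm. Percent growth is reported, and inhibition % is taken as 100 minus growth %.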

[1] = Cytotoxicity against human […] cells assessed as cell growth at 10 uM; details: for growth at 10 µM: Homo sapiens, RPMI8266, read-out: Activity; in short: as §1
A498 = assay: Cytotoxicity against human A498 cells assessed as cell growth at 10 uM; details: for growth at 10 µM: Homo sapiens, A498, read-out: Activity; in short: as §2
CCRF-CEM = assay: Cytotoxicity against human CCRF-CEM cells assessed as cell growth at 10 uM; details: Homo sapiens, CCRF-CEM; read-out: Activity; in short: as §2
M14 = assay: Cytotoxicity against human M14 cells assessed as cell growth at 10 uM; details: for growth at 10 µM: Homo sapiens, M14, read-out: Activity; in short: as §1
NCI-H460 = assay: Cytotoxicity against human NCI-H460 cells assessed as cell growth at 10 uM; details: Homo sapiens, NCI-H460; read-out: Activity; in short: as §1
SN12C = assay: Cytotoxicity against human SN12C cells assessed as cell growth at 10 uM; details: for growth at 10 µM: Homo sapiens, SN12C, read-out: Activity; in short: as §1
SNB-19 = assay: Cytotoxicity against human SNB19 cells assessed as cell growth at 10 uM; details: read-out: Activity; in short: as §1
A549 = assay: Cytotoxicity against human A549 cells assessed as cell growth at 10 uM; details: Homo sapiens, A549; read-out: Activity; in short: as §2
786-0 = assay: Cytotoxicity against human 786-0 cells assessed as cell growth at 10 uM; details: for growth at 10 µM: Homo sapiens, 786-0, read-out: Activity; in short: as §2
OVCAR-5 = assay: Cytotoxicity against human OVCAR5 cells assessed as cell growth at 10 uM; details: for growth at 10 µM: Homo sapiens, OVCAR-5, read-out: Activity; in short: as §1
SK-MEL-2 = assay: Cytotoxicity against human SK-MEL-2 cells assessed as cell growth at 10 uM; details: for growth at 10 µM: Homo sapiens, SK-MEL-2, read-out: Activity; in short: as §1
T47D = assay: Cytotoxicity against human T47D cells assessed as cell growth at 10 uM; details: for growth at 10 µM: Homo sapiens, T47D, read-out: Activity; in short: as §1
[2] = Cytotoxicity against human Hs 578T cells assessed as cell growth at 10 uM; details: read-out: Activity; in short: as §2

| Structure (SMILES) | growth at 10 µM (NCI-H322M) | growth at 10 µM (MDA-MB-435) | growth at 10 µM (KM12) | growth at 10 µM (HOP-92) | growth at 10 µM (HL-60(TB)) | growth at 10 µM (CCRF-CEM) | growth at 10 µM (NCI-H460) | growth at 10 µM (SNB-19) | growth at 10 µM (A549) | growth at 10 µM (UACC-62) | growth at 10 µM (RXF 393) | growth at 10 µM (SK-MEL-5) | growth at 10 µM (IGROV-1) | growth at 10 µM (A498) | growth at 10 µM [2] | growth at 10 µM (M14) | growth at 10 µM (786-0) | growth at 10 µM (OVCAR-5) | growth at 10 µM (SK-MEL-2) | growth at 10 µM (T47D) | also measured |
| --- | --- | --- | --- | --- | --- | --- | --- | --- | --- | --- | --- | --- | --- | --- | --- | --- | --- | --- | --- | --- | --- |
| CC(=O)c1ccccc1-c1ccc(-c2ccnc(NC(=O)Nc3cc(C(F)(F)F)cc(C(F)(F)F)c3)n2)cn1 | 85% | 98.1% | 93.8% | 89.9% | 101% | 79.3% | 95.9% | 91.5% | 86.8% |  |  |  |  |  |  |  |  |  |  |  | Activity (UACC-62): 92.88%; Activity (RXF 393): 104.4%; Activity (SK-MEL-5): 97.2%; Activity (IGROV-1): 78.4%; Activity [1]: 98.17%; Activity (A498): 106.93%; Activity (M14): 102.28%; Activity (SN12C): 96.07%; Activity (786-0): 93.55%; Activity (OVCAR-5): 113.85%; Activity (SK-MEL-2): 95.01%; Activity (T47D): 82.59% |
| FC(F)(F)c1cc(Nc2nccc(-c3cccnc3)n2)cc(C(F)(F)F)c1 | 97.5% | 102% | 103% |  | 101% |  | 103% | 94% | 93.8% | 102% | 79% | 101% | 101% | 103% | 103% | 116% | 97.1% | 97% | 98.2% | 83.9% | growth at 10 µM (SN12C): 88% |
| Cc1cc(-c2cccnc2)nc(NC(=O)c2cccc(C(F)(F)F)c2)n1 | 100% | 100% | 109% | 107% | 97% | 94.8% | 103% | 90.8% | 97.4% | 92.3% | 90.8% | 99% | 103% | 93.9% | 107% | 109% | 95.2% | 95.7% | 93.5% | 95.5% | growth at 10 µM [1]: 98.6%; growth at 10 µM (SN12C): 95.3% |
| c1ccc(-c2ccc(-c3ccnc(Nc4ccc(N(c5ccccc5)c5ccccc5)cc4)n3)cn2)cc1 | 88.5% | 98.5% | 97% | 151% | 91.8% | 73.1% | 84.4% | 135% | 77.1% | 96.9% | 99.4% | 118% | 67.2% | 96.2% | 76.8% | 90.2% | 71.5% | 106% | 102% | 111% | growth at 10 µM [1]: 110% |
| CC(=O)c1ccc(-c2ccc(-c3ccnc(Nc4cc(C(F)(F)F)cc(C(F)(F)F)c4)n3)cn2)cc1 | 103% | 115% | 114% | 103% | 107% | 99.4% | 106% | 110% | 104% | 104% | 113% | 101% | 99.7% | 97.4% | 110% | 109% | 105% | 109% | 104% | 91.6% | growth at 10 µM [1]: 97.8%; growth at 10 µM (SN12C): 93.6% |

Source: ChEMBL document CHEMBL1165943, “Design and synthesis of new anticancer pyrimidines with multiple-kinase inhibitory effect” (Bioorg Med Chem, 2010)
